Assay [1] in a line: Inhibition of trypsin.
Assay [2] in a line: Inhibition of trypsin at 20 ug/ml.
Assay [3] has as its target Prothrombin (Homo sapiens) (UniProt P00734). Nature of the assay: Inhibition of thrombin at 20 ug/ml.
Assay [4] is described as follows: Inhibition of chymotrypsin. The method, boiled down:
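Alpha-chymotrypsin type II was made up at 15 U/mL in 50 mM Tris-HCl (pH 7.6). The enzyme and test solution were preincubated at 37 °C for 5 min. Substrate solution was N-succinyl-L-phenylalanyl-p-nitroanilide, 1 mg/mL in buffer. After adding it, absorbance at 405 nm was read at once and again after 30 min at 37 °C.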

≈ marks a conversion by molar mass, not a printed value. Calls of active or inactive are those of the source. No cut-off for these calls is given here.

With `CCCCCC(=O)N[C@@H](CCC(=O)O)C(=O)N[C@@H]1C(=O)N[C@@H](CCCNC(=N)N)C(=O)N[C@H]2CC[C@@H](O)N(C2=O)[C@@H](CC(C)C)C(=O)N(C)[C@@H](Cc2ccc(O)cc2)C(=O)N[C@@H](C(C)C)C(=O)O[C@@H]1C` [MICROPEPTIN B], the IC50 (in general, the concentration needed to halve the response being measured) in assay [1] was 0.25 µg/mL (≈ 0.253 µM).

In the case of `CCCCCC(=O)N[C@@H](CCC(=O)O)C(=O)N[C@@H]1C(=O)N[C@@H](Cc2ccc(O)cc2)C(=O)N[C@H]2CC[C@@H](O)N(C2=O)[C@@H](Cc2ccccc2)C(=O)N(C)[C@@H](Cc2ccc(O)cc2)C(=O)N[C@@H](C(C)C)C(=O)O[C@@H]1C` [MICROPEPTIN C], the result in assay [2] and in assay [3] was inactive. This compound registered an IC50 in assay [4] of 1.1 µg/mL (≈ 1.07 µM).

For the compound `CCCCCCCC(=O)N[C@@H](CCC(=O)O)C(=O)N[C@@H]1C(=O)N[C@@H](Cc2ccc(O)cc2)C(=O)N[C@H]2CC[C@@H](O)N(C2=O)[C@@H](Cc2ccccc2)C(=O)N(C)[C@@H](Cc2ccc(O)cc2)C(=O)N[C@@H](C(C)C)C(=O)O[C@@H]1C` [MICROPEPTIN D], the outcome in assay [2] and in assay [3] was inactive. The same compound yielded an IC50 in assay [4] of 1.2 µg/mL (≈ 1.14 µM).

With `CCCCCC(=O)N[C@@H](CCC(=O)O)C(=O)N[C@@H]1C(=O)N[C@@H](Cc2ccc(O)cc2)C(=O)N[C@H]2CC[C@@H](O)N(C2=O)[C@@H](CC(C)C)C(=O)N(C)[C@@H](Cc2ccc(O)cc2)C(=O)N[C@@H](C(C)C)C(=O)O[C@@H]1C` [MICROPEPTIN E], the outcome in assay [2] and in assay [3] was inactive. For the same compound, the IC50 in assay [4] amounted to 1 µg/mL (≈ 1.01 µM).

With `CCCCCCCC(=O)N[C@@H](CCC(=O)O)C(=O)N[C@@H]1C(=O)N[C@@H](Cc2ccc(O)cc2)C(=O)N[C@H]2CC[C@@H](O)N(C2=O)[C@@H](CC(C)C)C(=O)N(C)[C@@H](Cc2ccc(O)cc2)C(=O)N[C@@H](C(C)C)C(=O)O[C@@H]1C` [MICROPEPTIN F], the result in assay [2] and in assay [3] was inactive. Moreover, the IC50 in assay [4] turned out to be 1.5 µg/mL (≈ 1.47 µM).

In assay [1], `CCCCCC(=O)N[C@@H](CCC(=O)O)C(=O)N[C@@H]1C(=O)N[C@@H](Cc2ccc(O)cc2)C(=O)N[C@H]2CC[C@@H](O)N(C2=O)[C@@H](Cc2ccccc2)C(=O)N(C)[C@@H](Cc2c[nH]c3ccccc23)C(=O)N[C@@H](C(C)C)C(=O)O[C@@H]1C` [MICROPEPTIN T 1] returned an IC50 of 3 µg/mL (≈ 2.85 µM).

For the origin of these results see ChEMBL document CHEMBL1151835, “Micropeptins from the freshwater cyanobacterium Microcystis aeruginosa (NIES-100)” (J Nat Prod, 2009).
